Assay results published in ChEMBL document CHEMBL1123950, “N-(Retinoyl)amino acids. Synthesis and chemopreventive activity in vitro” (1988).

Experiments:
L1210 [1] = assay: Inhibition of proliferation of L1210 cells in culture at a conc 1 ug/mL; type: functional, Mus musculus; design: scale not given: the % may be the effect or the level left
Outline: (§1)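 L1210 suspension of about 10⁵ cells treated with retinoid at 1-40 μg/mL, 37 °C for 48 h; cells counted at 0 and 48 h, three cultures averaged per concentration. % of control = 100 × (treated 48 h − 0 h count)/(control 48 h − 0 h count).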

HEp-2 [2] = assay: Viability of human epidermoid carcinoma cells (H.Ep-2) at a conc 1 ug/mL; type: functional
Outline: (§2)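 Human epidermoid carcinoma H.Ep.-2 cells, clone-colony viability assay with retinoid at 1-40 μg/mL; incubated 37 °C for 12 days, stained, colonies counted. % of control = 100 × treated colonies/control colonies.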

L1210 [3] = assay: Inhibition of proliferation of L1210 cells in culture at a conc 10 ug/mL; type: functional, Mus musculus; design: scale not given: the % may be the effect or the level left; outline: as §1
HEp-2 [4] = assay: Viability of human epidermoid carcinoma cells (H.Ep-2) at a conc 40 ug/mL; type: functional; outline: as §2
HEp-2 [5] = assay: Viability of human epidermoid carcinoma cells (H.Ep-2) at a conc 20 ug/mL; type: functional; outline: as §2
HEp-2 [6] = assay: Viability of human epidermoid carcinoma cells (H.Ep-2) at a conc 10 ug/mL; type: functional; outline: as §2
L1210 [7] = assay: Inhibition of proliferation of L1210 cells in culture at a conc 20 ug/mL; type: functional, Mus musculus; design: scale not given: the % may be the effect or the level left; outline: as §1
Cricetinae gen. sp. [8] = assay: Reversal of keratinization in vitamin A deficient hamster trachea culture; type: functional, Cricetulus griseus; conditions: read-out: ED50 (the source's name)
Outline: (§3)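 Tracheas from 29-31-day-old hamsters kept on a vitamin A free diet, cultured in serum-free CMRL 1066 (insulin 1.0 μg/mL, hydrocortisone hemisuccinate 0.1 μg/mL, glutamine 2 mM, Garamycin 50 μg/mL), 50% O2/45% N2/5% CO2, rocked at 36 °C. Retinoid-free for 3 days, then retinoid in DMSO (0.1% final) for 7 days. Fixed in formalin; squamous metaplasia graded mild 2-10%, marked 10-40%, severe >40%.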

Cricetinae gen. sp. [9] = assay: Cultures with minimal degree of squamous metaplasia at a concentration of 10e-11; type: functional, Cricetulus griseus
Outline: (§4)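 Tracheas from 29-31-day-old hamsters fed a vitamin A free diet; cultured in serum-free CMRL 1066 (insulin 1.0 μg/mL, hydrocortisone hemisuccinate 0.1 μg/mL, glutamine 2 mM, Garamycin 50 μg/mL), 50% O2/45% N2/5% CO2, rocked, 36 °C. Retinoid-free 3 days, then retinoid in DMSO (final 0.1%) for 7 days; medium and gas changed three times. Formalin-fixed day 10; squamous metaplasia graded: mild 2-10%, marked 10-40%, severe >40%.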

Cricetinae gen. sp. [10] = assay: Cultures with mild degree of squamous metaplasia at a concentration of 10e-10; type: functional, Cricetulus griseus; outline: as §4
Cricetinae gen. sp. [11] = assay: Cultures with minimal degree of squamous metaplasia at a concentration of 10e-10; type: functional, Cricetulus griseus; outline: as §4
L1210 [12] = assay: Inhibition of proliferation of L1210 cells in culture at a concentration 20 ug/mL; type: functional, Mus musculus; design: scale not given: the % may be the effect or the level left; outline: as §1
Cricetinae gen. sp. [13] = assay: Cultures with no evidence of squamous metaplasia at a concentration of 10e-9; type: functional, Cricetulus griseus; outline: as §4
Cricetinae gen. sp. [14] = assay: Cultures with no evidence of squamous metaplasia at a concentration of 10e-11; type: functional, Cricetulus griseus; outline: as §4
Cricetinae gen. sp. [15] = assay: Cultures with marked degree of squamous metaplasia at a concentration of 10e-8 M; type: functional, Cricetulus griseus; outline: as §4
Cricetinae gen. sp. [16] = assay: Cultures with no evidence of squamous metaplasia at a concentration of 10e-10; type: functional, Cricetulus griseus; outline: as §4
Cricetinae gen. sp. [17] = assay: Cultures with no evidence of squamous metaplasia at a concentration of 10e-8 M; type: functional, Cricetulus griseus; outline: as §4
HEp-2 [18] = assay: Viability of human epidermoid carcinoma cells (H.Ep-2) at a concentration 20 ug/mL; type: functional; outline: as §2
HEp-2 [19] = assay: Viability of human epidermoid carcinoma cells (H.Ep-2) at a concentration 1 ug/mL; type: functional; outline: as §2
Cricetinae gen. sp. [20] = assay: Cultures with marked degree of squamous metaplasia at a concentration of 10e-9; type: functional, Cricetulus griseus; outline: as §4
Cricetinae gen. sp. [21] = assay: Cultures with severe degree of squamous metaplasia at a concentration of 10e-9; type: functional, Cricetulus griseus; outline: as §3
Cricetinae gen. sp. [22] = assay: Cultures with severe degree of squamous metaplasia at a concentration of 10e-11; type: functional, Cricetulus griseus; outline: as §3
HEp-2 [23] = assay: Viability of human epidermoid carcinoma cells (H.Ep-2) at a concentration 10 ug/mL; type: functional; outline: as §2
Cricetinae gen. sp. [24] = assay: Cultures with mild degree of squamous metaplasia at a concentration of 10e-8 M; type: functional, Cricetulus griseus; outline: as §4
Cricetinae gen. sp. [25] = assay: Cultures with mild degree of squamous metaplasia at a concentration of 10e-11; type: functional, Cricetulus griseus; outline: as §4
Cricetinae gen. sp. [26] = assay: Reversal of keratinization in vitamin A deficient hamster trachea culture at a concentration of 10e-8 M; type: functional, Cricetulus griseus; conditions: read-out: ED50 (the source's name); outline: as §3
Cricetinae gen. sp. [27] = assay: Cultures with marked degree of squamous metaplasia at a concentration of 10e-10; type: functional, Cricetulus griseus; outline: as §4
Cricetinae gen. sp. [28] = assay: Cultures with minimal degree of squamous metaplasia at a concentration of 10e-9; type: functional, Cricetulus griseus; outline: as §4
L1210 [29] = assay: Inhibition of proliferation of L1210 cells in culture at a concentration 1 ug/mL; type: functional, Mus musculus; design: scale not given: the % may be the effect or the level left; outline: as §1
Cricetinae gen. sp. [30] = assay: Cultures with severe degree of squamous metaplasia at a concentration of 10e-8 M; type: functional, Cricetulus griseus; outline: as §3
L1210 [31] = assay: Inhibition of proliferation of L1210 cells in culture at a concentration 10 ug/mL; type: functional, Mus musculus; design: scale not given: the % may be the effect or the level left; outline: as §1
HEp-2 [32] = assay: Viability of human epidermoid carcinoma cells (H.Ep-2) at a concentration 40 ug/mL; type: functional; outline: as §2
Cricetinae gen. sp. [33] = assay: Cultures with marked degree of squamous metaplasia at a concentration of 10e-11; type: functional, Cricetulus griseus; outline: as §4
Cricetinae gen. sp. [34] = assay: Cultures with mild degree of squamous metaplasia at a concentration of 10e-9; type: functional, Cricetulus griseus; outline: as §4
Cricetinae gen. sp. [35] = assay: Cultures with minimal degree of squamous metaplasia at a concentration of 10e-8 M; type: functional, Cricetulus griseus; outline: as §4
Cricetinae gen. sp. [36] = assay: Cultures with severe degree of squamous metaplasia at a concentration of 10e-10; type: functional, Cricetulus griseus; outline: as §4

`CCNC(=O)\C=C(C)/C=C/C=C(C)/C=C/C1=C(C)CCCC1(C)C` gave a Control (L1210 [1]) of 84%, a Control (HEp-2 [2]) of 59% and a Control (L1210 [3]) of 77%. For the same molecule, the Control (HEp-2 [4]) was 15%, the Control (HEp-2 [5]) was 10% and the Control (HEp-2 [6]) was 13%. The Control (L1210 [7]) was 54% and the EC50 (Cricetinae gen. sp. [8]) was 300 pM.

With `CC1=C(/C=C/C(C)=C/C=C/C(C)=C\C(=O)Nc2ccc(O)cc2)C(C)(C)CCC1` the EC50 (Cricetinae gen. sp. [8]) was > 1000 pM.

For `CC1=C(/C=C/C(C)=C/C=C/C(C)=C\C(=O)O)C(C)(C)CCC1` [ISOTRETINOIN], the EC50 (Cricetinae gen. sp. [8]) was 30 pM.

For `CC1=C(/C=C/C(C)=C/C=C/C(C)=C/C(=O)NC(CC(C)C)C(=O)O)C(C)(C)CCC1` (configuration not stated), the Culture (Cricetinae gen. sp. [9]) was 0%, the Culture (Cricetinae gen. sp. [10]) was 16% and the Culture (Cricetinae gen. sp. [11]) was 0%. For the same molecule, the Control (L1210 [12]) was 20%, the Culture (Cricetinae gen. sp. [13]) was 87% and the Culture (Cricetinae gen. sp. [14]) was 14%. For the same molecule, the Culture (Cricetinae gen. sp. [15]) was 0%, the Culture (Cricetinae gen. sp. [16]) was 48% and the Culture (Cricetinae gen. sp. [17]) was 96%. For the same molecule, the Control (HEp-2 [18]) was 14%, the Control (HEp-2 [19]) was 73% and the Culture (Cricetinae gen. sp. [20]) was 9%. For the same molecule, the Culture (Cricetinae gen. sp. [21]) was 0%, the Culture (Cricetinae gen. sp. [22]) was 14% and the Control (HEp-2 [23]) was 29%. For the same molecule, the Culture (Cricetinae gen. sp. [24]) was 4%, the Culture (Cricetinae gen. sp. [25]) was 14% and the EC50 (Cricetinae gen. sp. [26]) was 100 pM. The Culture (Cricetinae gen. sp. [27]) was 32%, the Culture (Cricetinae gen. sp. [28]) was 0% and the Control (L1210 [29]) was 95%. It also gave a Culture (Cricetinae gen. sp. [30]) of 0%, a Control (L1210 [31]) of 62% and a Control (HEp-2 [32]) of 25%. The Culture (Cricetinae gen. sp. [33]) was 58%, the Culture (Cricetinae gen. sp. [34]) was 4% and the Culture (Cricetinae gen. sp. [35]) was 0%. It also gave a Culture (Cricetinae gen. sp. [36]) of 4%.

`CC1=C(/C=C/C(C)=C/C=C/C(C)=C/C(=O)O)C(C)(C)CCC1` [TRETINOIN] gave an EC50 (Cricetinae gen. sp. [8]) of 30 pM.

`CC1=C(/C=C/C(C)=C/C=C/C(C)=C/C(=O)Nc2ccc(O)cc2)C(C)(C)CCC1` [FENRETINIDE] showed an EC50 (Cricetinae gen. sp. [8]) of 300 pM.

With `CC1=C(/C=C/C(C)=C/C=C/C(C)=C/C(=O)NCC(=O)O)C(C)(C)CCC1` the Control (L1210 [1]) was 68%, the Control (HEp-2 [2]) was 116% and the Control (L1210 [3]) was 70%. It also gave a Control (HEp-2 [4]) of 13%, a Control (HEp-2 [5]) of 12% and a Control (HEp-2 [6]) of 67%. The Control (L1210 [7]) was 19%.
